Bioassay records as filed in PubChem BioAssay.
TbMetRS inhib = T. brucei MetRS inhibitors, primary screen, biochemical, luminescence. methionyl-tRNA synthetase (Trypanosoma brucei brucei). purified T. brucei MetRS, ATP depletion, Kinase-Glo luminescence. inhibition, % at 11.9 µM. 360,000 tested, 0.4% active;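 active means inhibition above a per-plate cutoff of the control wells' mean inhibition plus 3 SD, cut at about 5.5% in these data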
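Measured by: Kinase-Glo luciferase luminescence reporting remaining unconsumed ATP. Material: purified T. brucei MetRS enzyme. Doses: 11.9 µM compound single dose, 0.9% DMSO. Medium: HEPES buffer containing pyrophosphatase, BSA, spermine, DTT. Times: 15 min preincubation, 2 h reaction, all 25 °C. Reagent: methionine, ATP and bulk E. coli tRNA.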
PREPL inhibitor = PREPL enzyme inhibitors, primary screen, biochemical, fluorescence polarization; Prolyl endopeptidase-like (Homo sapiens), Q4J6C6; recombinant PREPL, fluorescence polarization activity-based probe; inhibition, % at 5.96 µM; 320,000 tested, 0.68% active; AID 2751, 2010; in the data active means inhibition above about 43%
CSN deneddyl inh = inhibitors of CSN-mediated cullin deneddylation, primary screen, biochemical, fluorescence polarization, uHTS; COP9 signalosome complex subunit 5 (Homo sapiens), Q92905; Purified CSN, SCF-Nedd8-OG deneddylation; inhibition, % at 12.5 µM; 360,000 tested, 0.38% active;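 active means pattern-corrected inhibition above about 35%, with an unprinted fluorescence ratio check between 0.5 and 1.5, limit read from the data, passing the limit was not always enough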
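Assay system: purified human Csn5 enzyme expressed in HEK293T cells; Input: 0.24 nM Csn5 enzyme, final concentration; Reagent: 10 nM SCFSkp2-Nedd8OG; Compound dosing: 12.5 µM single point; Times: reaction 90 min, room temperature; Technique: fluorescence polarization readout.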
Rpn11 block = Rpn11 (PSMD14) deubiquitinase inhibitors, primary screen, biochemical, fluorescence polarization, uHTS; 360,000 tested, 0.59% active; human 26S proteasome, Ub4-pepOG fluorescence polarization; 20S core pre-blocked with epoxomicin; inhibition, % at 20 µM; 26S proteasome non-ATPase regulatory subunit 14 (Homo sapiens), O00487;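 active means inhibition at 20 µM, scaled to each plate's controls, above about 33%, limit read from the data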
Neddyl block = inhibitors of cullin neddylation, primary screen, biochemical, TR-FRET, uHTS, NAE and Ubc12; NEDD8-conjugating enzyme Ubc12 (Homo sapiens) + NEDD8-activating enzyme E1 regulatory …; AID 651699, 2012; 360,000 tested, 0.58% active; inhibition, % at 25 µM; in the data active means inhibition above about 36%
Target sequence (P61081 whole entry, looked up): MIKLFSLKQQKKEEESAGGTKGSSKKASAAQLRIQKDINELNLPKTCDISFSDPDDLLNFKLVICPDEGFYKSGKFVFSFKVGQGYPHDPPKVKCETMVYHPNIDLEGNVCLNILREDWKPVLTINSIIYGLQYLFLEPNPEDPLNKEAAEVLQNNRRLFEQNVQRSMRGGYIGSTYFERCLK
Target sequence (Q13564 whole entry, looked up): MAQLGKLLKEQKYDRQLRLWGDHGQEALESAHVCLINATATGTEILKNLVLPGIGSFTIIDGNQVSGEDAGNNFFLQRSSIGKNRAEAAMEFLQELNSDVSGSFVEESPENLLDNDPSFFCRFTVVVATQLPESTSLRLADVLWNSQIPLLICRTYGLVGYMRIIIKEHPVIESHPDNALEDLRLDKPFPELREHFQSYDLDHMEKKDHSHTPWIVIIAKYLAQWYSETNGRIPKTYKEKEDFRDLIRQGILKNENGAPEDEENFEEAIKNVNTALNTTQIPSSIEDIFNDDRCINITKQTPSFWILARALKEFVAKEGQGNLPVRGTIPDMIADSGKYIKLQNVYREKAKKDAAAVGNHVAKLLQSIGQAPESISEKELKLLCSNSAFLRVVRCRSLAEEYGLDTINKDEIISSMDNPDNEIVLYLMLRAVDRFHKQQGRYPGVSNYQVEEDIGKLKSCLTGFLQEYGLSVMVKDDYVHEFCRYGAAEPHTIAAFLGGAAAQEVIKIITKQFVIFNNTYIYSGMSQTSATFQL
HNF4A DNA FP = change in binding of human HNF4A to DNA, primary screen, biochemical, fluorescence polarization, FITC-DNA. 1 h. activity change, % at 10 µM. 360,000 tested, 0.3% active; in the data active means activity change above about 30%, passing the limit was not always enough
Neddyl inh conf = blockade of NEDD8 conjugation to cullin – biochemical, TR-FRET, single concentration, confirmation; shares compounds with Neddyl block; TR-FRET cullin neddylation biochemical assay; calls only at 25 µM; 1,800 tested, 13% active; AID 652217, 2013; in the data active means inhibition above about 40%;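 further: neddylation substrate is the cullin 1 ring ligase complex with SKP2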
Hits are given with their value; - = inactive; . = no result given; + = active, no number. The list is not random: actives were taken first. Their share in the collection is about 2.4%.

SMILES	TbMetRS inhib	PREPL inhibitor	CSN deneddyl inh	Rpn11 block	Neddyl block	HNF4A DNA FP	Neddyl inh conf
CN(C)c1ccc(C(CNS(=O)(=O)c2ccc3ccccc3c2)c2c[nH]c3ccccc23)cc1 (stereo unspecified)	-	-	-	-	-	-	.
O=C(CC[C@H]1O[C@@H](n2ccc(=O)[nH]c2=O)[C@H](O)[C@@H]1O)N[C@@H](Cc1ccccc1)C(=O)NCC1CCCCC1	-	.	-	-	-	-	.
Cc1n[nH]c(=S)n1/N=C/c1ccccc1	-	-	-	-	-	-	.
O=C(NCc1ccccc1)c1cc(C2CCCN(C(=O)c3ccccc3)C2)on1 (stereo unspecified)	-	.	-	-	-	-	.
CCOC(=O)[C@]12CCC=C1N(Cc1ccco1)C(=O)[C@H](CC(=O)NCC1CCCCC1)C2	-	.	-	.	-	-	.
CCN(CC)CCNC(=O)c1cc2c(=O)n(C)c3ccccc3c2n1C	-	-	-	-	39	-	.
CSc1nsc(/C=C/Nc2ccc(O)cc2C)c1C#N	-	-	-	.	-	-	.
CSc1ccccc1NC(=O)c1cc2c(=O)n3ccccc3nc2s1	-	-	-	-	47.7	-	.
Cc1ccc(NC(=O)CSCC(=O)N(C)Cc2c(F)cccc2Cl)cc1	-	.	-	-	-	-	.
CCN1CCOC(CC(=O)Nc2ccc([N+](=O)[O-])cc2)C1=O (stereo unspecified)	-	-	-	-	-	-	.
COCCNC(=O)c1cc2c(c(-c3cccc(-c4cc5ccccc5o4)c3)n1)[C@H](CCO)N(S(=O)C(C)(C)C)C2 (stereo partly specified)	-	.	-	-	-	-	.
COc1cccc(CNC(=O)[C@@H]2CCCN2C(=O)[C@H]2CCCCN2C(=O)c2cccs2)c1	-	.	-	.	-	-	.
COc1ccc(-c2[nH]ncc2/C=C(/C#N)C(=O)NC2CCCCCC2)cc1	-	-	-	-	40.8	-	-
CCN(CC)Cc1c(C)[nH]c2ccc(NC(C)=O)cc2c1=O	-	.	-	-	-	-	.
CCOC(=O)C1(C)CCN1C(=O)c1ccccc1OC(F)(F)F (stereo unspecified)	-	.	-	-	-	-	.
O=C(CSc1ncn[nH]1)N1N=C2/C(=C/c3ccccc3)CCCC2C1c1ccccc1 (stereo unspecified)	-	-	-	-	-	-	.
CCN(CC)CCCNc1nc(C)cc(COC)c1C#N	-	-	-	-	43.2	-	-
O=C(O)c1ccc(N2C(=O)c3ccccc3C2=O)cc1[N+](=O)[O-]	-	.	-	-	-	-	.
COc1ccc(CCNCC(O)COc2c(C)cccc2C)cc1OC (stereo unspecified)	-	.	-	-	-	-	.
Cn1c(SCC(=O)NC2(C#N)CCCCC2)nnc1-c1cccnc1	-	-	-	-	-	-	.
O=C(O)CCCC(=O)Nc1cccc(-c2nc3ccccc3[nH]2)c1	-	-	-	-	-	-	.
CC(C)Cn1cc(C(=O)NCc2cccs2)c2c3ccccc3n(C)c2c1=O	-	-	-	-	40	-	-
COC(=O)C1CCN(c2nc3ccccc3nc2C(C#N)C(=O)OCC(C)C)CC1 (stereo unspecified)	-	-	-	-	41	-	-
Cn1c(N/N=C/c2cccs2)nc2c1c(=O)n(Cc1ccccc1)c(=O)n2C	-	-	-	-	39	-	-
CCc1ccc(NC(=O)c2ccc(OC)c([N+](=O)[O-])c2)cc1	-	-	-	-	-	-	.
SMILES	TbMetRS inhib	PREPL inhibitor	CSN deneddyl inh	Rpn11 block	Neddyl block	HNF4A DNA FP	Neddyl inh conf
Nc1ccc(C(=O)N/N=C2\CCCc3c2[nH]c2ccccc32)cc1	-	-	-	-	45	-	-
O=C(/C=C\c1ccc(-c2ccccc2)o1)c1ccccc1	-	-	-	-	-	-	.
CCOC(=O)c1cc(NCc2cccs2)ccc1N1CCOCC1	-	-	-	-	46	-	-
S=C(Nc1ccc2nc(-c3ccccn3)c(-c3ccccn3)nc2c1)N1CCOCC1	-	-	-	-	46.7	-	-
COc1ccc(-c2cc3ccc(OCc4nn[nH]n4)cc3oc2=O)cc1OC	-	-	-	-	57.7	-	+
O=C(c1cc2nc(-c3ccccc3)cc(C(F)(F)F)n2n1)N1CCCC1	-	.	-	-	41.4	-	-
O=c1c(Cc2ccccc2)c(O)c2cccc3c4c(n1c23)CCCC4	-	-	-	-	39.3	-	-
O=C(CNC(=O)c1ccc(Br)cc1)NCc1cccnc1	-	-	-	-	-	-	.
O=C(O)/C=C/C(=O)Nc1ccc2nccnc2c1	-	-	-	-	41	-	-
CC1CC(C)CN(CCCNC(=O)c2cc3c(=O)[nH]c4ccccc4c3n2C)C1 (stereo unspecified)	-	-	-	-	42	-	-
COc1ccc(-c2noc(CCC(=O)NCCc3ccccc3)n2)cc1OC	-	.	-	-	-	-	.
O=C(c1ccc(Cl)c(Cl)c1)N1CCC(=O)N([C@H](COCc2ccc(Cl)cc2)Cc2ccccc2)CC1	-	.	-	.	-	-	.
C(=NN1CCCCCC1)c1ccc2c(c1)OCO2	-	.	-	-	-	-	.
Nc1nc2c(ncn2[C@@H]2O[C@H](CNCc3ccccc3)[C@@H](O)[C@H]2O)c(=O)[nH]1	-	.	-	-	-	-	.
Cc1ccc(NC(=O)Nc2nnc(-c3ccncc3)s2)cc1C	-	-	-	-	-	-	.
CC1(C(=O)NS(=O)(=O)c2ccc(Cl)cc2)CCN1C(=O)CCC1CCCC1 (stereo unspecified)	-	.	-	-	-	-	.
Cc1ccc(NC(=O)c2cc3ccccc3cc2O)cc1	-	-	-	-	43.1	-	-
Cc1ccc(Sc2ccc(N)cn2)cc1	-	-	45	-	-	-	.
O=C(COc1ccc2c3c(c(=O)oc2c1)CCCC3)NCCN1CCOCC1	-	-	-	-	51.7	-	-
